From ChEMBL document CHEMBL2380295, “Structure-activity studies on the side chain of a simplified analog of aplysiatoxin (aplog-1) with anti-proliferative activity” (Bioorg Med Chem, 2013)

Legend:
[1] = Cytotoxicity against human Raji cells assessed as cell viability at 10^-6 M; format: cell-based; conditions: read-out: Activity
[2] = Octanol-water partition coefficient, log P of the compound by HPLC analysis; format: physicochemical
Method in brief: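 log P was estimated from HPLC retention, with column dead time measured using unretained formamide.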

MCF7 = assay: Growth inhibition of human MCF7 cells after 48 hrs by sulforhodamine B assay; format: functional; conditions: MCF7, 48 h
Method in brief: (§1)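 Yamori 39-line human cancer panel, NCI method with modifications. Cells plated in RPMI 1640 plus 5% FBS, attached overnight, then exposed 48 h to compound at 10^-8, 10^-7, 10^-6, 10^-5 and 10^-4 M. Sulforhodamine B staining read at 525 nm; % growth = 100[(T−T0)/(C−T0)] from duplicate-point averages, with T0 the time-zero absorbance. GI50 is the concentration giving 50.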

OVCAR-4 = assay: Growth inhibition of human OVCAR4 cells after 48 hrs by sulforhodamine B assay; format: functional; conditions: OVCAR-4, 48 h; method in brief: as §1
NCI-H226 = assay: Growth inhibition of human NCI-H226 cells after 48 hrs by sulforhodamine B assay; format: functional; conditions: NCI-H226, 48 h; method in brief: as §1
OVCAR-8 = assay: Growth inhibition of human OVCAR8 cells after 48 hrs by sulforhodamine B assay; format: functional; conditions: OVCAR-8, 48 h; method in brief: as §1
MKN-45 = assay: Growth inhibition of human MKN45 cells after 48 hrs by sulforhodamine B assay; format: functional; conditions: MKN-45, 48 h; method in brief: as §1
Human gammaherpesvirus 4 [3] = assay: Induction of EBV-early antigen expressed in human Raji cells at 10^-6 M after 48 hrs by immunofluorescence assay relative to control; format: organism-based; conditions: human gammaherpesvirus 4, raji, 1 µM
Method in brief: (§2)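 Raji B-lymphoblastoid cells (5 × 10^5/mL) in RPMI 1640 with 10% FBS, with 4 mM sodium n-butyrate as synergist and test compound at 10^-7 or 10^-6 M (final DMSO 0.4%). Incubated 48 h at 37 °C under 5% CO2. Smears were stained by indirect immunofluorescence using NPC patient serum and FITC anti-human IgG. At least 500 cells counted; % EA-positive recorded; n = 3, SEM.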

MKN-28 = assay: Growth inhibition of human MKN28 cells after 48 hrs by sulforhodamine B assay; format: functional; conditions: MKN-28, 48 h; method in brief: as §1
HT-29 = assay: Growth inhibition of human HT-29 cells after 48 hrs by sulforhodamine B assay; format: functional; conditions: HT-29, 48 h; method in brief: as §1
HCT-15 = assay: Growth inhibition of human HCT15 cells after 48 hrs by sulforhodamine B assay; format: functional; conditions: HCT-15, 48 h; method in brief: as §1
DU-145 = assay: Growth inhibition of human DU145 cells after 48 hrs by sulforhodamine B assay; format: functional; conditions: DU-145, 48 h; method in brief: as §1
[4] = target: T1, Protein kinase C delta type (Homo sapiens, UniProt Q05655); assay: Inhibition of [3H]PDBu binding to PKCdelta-C1A domain peptide (unknown origin)
T1 sequence (Q05655 whole entry, the tested form may be a part): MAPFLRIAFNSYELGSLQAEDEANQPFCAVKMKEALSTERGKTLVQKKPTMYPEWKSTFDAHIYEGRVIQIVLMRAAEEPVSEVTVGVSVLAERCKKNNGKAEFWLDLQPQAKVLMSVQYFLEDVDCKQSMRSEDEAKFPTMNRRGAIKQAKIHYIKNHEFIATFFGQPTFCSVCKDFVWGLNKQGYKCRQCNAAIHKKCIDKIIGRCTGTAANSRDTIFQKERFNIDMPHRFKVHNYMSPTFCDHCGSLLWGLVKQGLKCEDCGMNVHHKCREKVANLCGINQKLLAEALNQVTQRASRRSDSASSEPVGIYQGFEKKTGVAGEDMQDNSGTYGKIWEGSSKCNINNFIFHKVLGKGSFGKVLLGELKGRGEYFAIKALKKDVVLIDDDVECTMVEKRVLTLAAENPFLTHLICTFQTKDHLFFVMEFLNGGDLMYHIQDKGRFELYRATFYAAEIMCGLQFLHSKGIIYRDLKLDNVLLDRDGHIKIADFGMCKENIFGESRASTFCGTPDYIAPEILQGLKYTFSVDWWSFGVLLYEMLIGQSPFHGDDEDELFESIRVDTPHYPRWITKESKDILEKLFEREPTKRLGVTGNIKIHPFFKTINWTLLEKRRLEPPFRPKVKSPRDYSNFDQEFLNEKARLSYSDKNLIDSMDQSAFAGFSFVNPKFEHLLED
Method in brief: (§3)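 Competitive [3H]PDBu binding used 14 or 40 nM PKCδ C1 peptide and 20 nM [3H]PDBu (19.6 Ci/mmol), in 50 mM Tris-maleate (pH 7.4 at 4 °C) with 50 µg/mL phosphatidylserine, 3 mg/mL bovine γ-globulin and varied inhibitor concentrations. IC50 was taken as 50% inhibition of specific binding. Ki was derived by the Sharkey–Blumberg method.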

U-251 = assay: Growth inhibition of human U251 cells after 48 hrs by sulforhodamine B assay; format: functional; conditions: U-251, 48 h; method in brief: as §1
SNB-75 = assay: Growth inhibition of human SNB75 cells after 48 hrs by sulforhodamine B assay; format: functional; conditions: SNB-75, 48 h; method in brief: as §1
LOX IMVI = assay: Growth inhibition of human LOXIMVI cells after 48 hrs by sulforhodamine B assay; format: functional; method in brief: as §1
SK-OV-3 = assay: Growth inhibition of human SKOV3 cells after 48 hrs by sulforhodamine B assay; format: functional; conditions: SK-OV-3, 48 h; method in brief: as §1
PC-3 = assay: Growth inhibition of human PC3 cells after 48 hrs by sulforhodamine B assay; format: functional; conditions: PC-3, 48 h; method in brief: as §1
HCT-116 = assay: Growth inhibition of human HCT116 cells after 48 hrs by sulforhodamine B assay; format: functional; conditions: HCT-116, 48 h; method in brief: as §1
DMS-273 = assay: Growth inhibition of human DMS273 cells after 48 hrs by sulforhodamine B assay; format: functional; conditions: DMS-273, 48 h; method in brief: as §1
Human gammaherpesvirus 4 [5] = assay: Induction of EBV-early antigen expressed in human Raji cells at 10^-7 M after 48 hrs by immunofluorescence assay relative to control; format: organism-based; conditions: human gammaherpesvirus 4, raji, 0.1 µM; method in brief: as §2
A549 = assay: Growth inhibition of human A549 cells after 48 hrs by sulforhodamine B assay; format: functional; conditions: A549, 48 h; method in brief: as §1
SF-268 = assay: Growth inhibition of human SF268 cells after 48 hrs by sulforhodamine B assay; format: functional; conditions: SF-268, 48 h; method in brief: as §1
[6] = Growth inhibition of human HCC2998 cells after 48 hrs by sulforhodamine B assay; format: functional; conditions: HCC 2998, 48 h; method in brief: as §1
[7] = Cytotoxicity against human Raji cells assessed as cell viability at 10^-7 M; format: cell-based; conditions: read-out: Activity
NCI-H460 = assay: Growth inhibition of human NCI-H460 cells after 48 hrs by sulforhodamine B assay; format: functional; conditions: NCI-H460, 48 h; method in brief: as §1
DMS-114 = assay: Growth inhibition of human DMS114 cells after 48 hrs by sulforhodamine B assay; format: functional; conditions: DMS-114, 48 h; method in brief: as §1
SF-295 = assay: Growth inhibition of human SF295 cells after 48 hrs by sulforhodamine B assay; format: functional; conditions: SF-295, 48 h; method in brief: as §1
KM12 = assay: Growth inhibition of human KM12 cells after 48 hrs by sulforhodamine B assay; format: functional; conditions: KM12, 48 h; method in brief: as §1
SNB-78 = assay: Growth inhibition of human SNB78 cells after 48 hrs by sulforhodamine B assay; format: functional; conditions: SNB-78, 48 h; method in brief: as §1
MKN-74 = assay: Growth inhibition of human MKN74 cells after 48 hrs by sulforhodamine B assay; format: functional; conditions: MKN-74, 48 h; method in brief: as §1
[8] = Growth inhibition of human RXF631L cells after 48 hrs by sulforhodamine B assay; format: functional; conditions: RXF 631, 48 h; method in brief: as §1
St-4 = assay: Growth inhibition of human St-4 cells after 48 hrs by sulforhodamine B assay; format: functional; conditions: St-4, 48 h; method in brief: as §1
OVCAR-3 = assay: Growth inhibition of human OVCAR3 cells after 48 hrs by sulforhodamine B assay; format: functional; conditions: OVCAR-3, 48 h; method in brief: as §1
[9] = Growth inhibition of human MKN1 cells after 48 hrs by sulforhodamine B assay; format: functional; conditions: MKN-1, 48 h; method in brief: as §1
[10] = Growth inhibition of human BSY1 cells after 48 hrs by sulforhodamine B assay; format: functional; conditions: BSY-1, 48 h; method in brief: as §1
[11] = target: T1, Protein kinase C delta type; assay: Inhibition of [3H]PDBu binding to PKCdelta-C1B domain peptide (unknown origin); method in brief: as §3
[12] = Growth inhibition of human HBC5 cells after 48 hrs by sulforhodamine B assay; format: functional; conditions: HBC5, 48 h; method in brief: as §1
NCI-H23 = assay: Growth inhibition of human NCI-H23 cells after 48 hrs by sulforhodamine B assay; format: functional; conditions: NCI-H23, 48 h; method in brief: as §1
MKN-7 = assay: Growth inhibition of human MKN7 cells after 48 hrs by sulforhodamine B assay; format: functional; conditions: MKN-7, 48 h; method in brief: as §1
[13] = Growth inhibition of human HBC4 cells after 48 hrs by sulforhodamine B assay; format: functional; conditions: HBC4, 48 h; method in brief: as §1
MDA-MB-231 = assay: Growth inhibition of human MDA-MB-231 cells after 48 hrs by sulforhodamine B assay; format: functional; conditions: MDA-MB-231, 48 h; method in brief: as §1
ACHN = assay: Growth inhibition of human ACHN cells after 48 hrs by sulforhodamine B assay; format: functional; method in brief: as §1
OVCAR-5 = assay: Growth inhibition of human OVCAR5 cells after 48 hrs by sulforhodamine B assay; format: functional; conditions: OVCAR-5, 48 h; method in brief: as §1
SF-539 = assay: Growth inhibition of human SF539 cells after 48 hrs by sulforhodamine B assay; format: functional; conditions: SF-539, 48 h; method in brief: as §1
NCI-H522 = assay: Growth inhibition of human NCI-H522 cells after 48 hrs by sulforhodamine B assay; format: functional; conditions: NCI-H522, 48 h; method in brief: as §1

`CC(=O)Nc1ccc(CCCC[C@@H]2C[C@@H]3C[C@@]4(O[C@H](CCC4(C)C)CC(=O)O[C@@H](CO)CC(=O)O3)O2)cc1O` showed a viability at 1 µM [1] of 60%, a logP [2] of 2.7 and a GI50 (MCF7) of 40.7 µM. It also gave a GI50 (OVCAR-4) of 37.2 µM, a GI50 (NCI-H226) of 26.9 µM and a GI50 (OVCAR-8) of 44.7 µM. The GI50 (MKN-45) was 28.8 µM, the Activity (Human gammaherpesvirus 4 [3]) was 2.4% and the GI50 (MKN-28) was 2.57 µM. For the same compound, the GI50 (HT-29) was 19.5 µM, the GI50 (HCT-15) was 33.9 µM and the GI50 (DU-145) was 29.5 µM. It also gave a Ki [4] of 0.29 µM, a GI50 (U-251) of 26.9 µM and a GI50 (SNB-75) of 41.7 µM. It also gave a GI50 (LOX IMVI) of 12.9 µM, a GI50 (SK-OV-3) of 34.7 µM and a GI50 (PC-3) of 20.9 µM. The GI50 (HCT-116) was 31.6 µM, the GI50 (DMS-273) was 0.933 µM and the Activity (Human gammaherpesvirus 4 [5]) was 2.4%. The GI50 (A549) was 15.1 µM, the GI50 (SF-268) was 43.7 µM and the GI50 [6] was 13.8 µM. For the same compound, the viability at 0.1 µM [7] was 60%, the GI50 (NCI-H460) was 20.4 µM and the GI50 (DMS-114) was 20.9 µM. It also gave a GI50 (SF-295) of 13.2 µM, a GI50 (KM12) of 31.6 µM and a GI50 (SNB-78) of 51.3 µM. It also gave a GI50 (MKN-74) of 33.1 µM, a GI50 [8] of 28.8 µM and a GI50 (St-4) of 2.14 µM. The GI50 (OVCAR-3) was 23.4 µM, the GI50 [9] was 34.7 µM and the GI50 [10] was 26.3 µM. For the same compound, the Ki [11] was 0.036 µM, the GI50 [12] was 46.8 µM and the GI50 (NCI-H23) was 33.9 µM. For the same compound, the GI50 (MKN-7) was 30.2 µM, the GI50 [13] was 2.45 µM and the GI50 (MDA-MB-231) was 16.6 µM. The GI50 (ACHN) was 26.3 µM, the GI50 (OVCAR-5) was 20.4 µM and the GI50 (SF-539) was 30.2 µM. It also gave a GI50 (NCI-H522) of 25.7 µM.

`COc1cccc(CCCC[C@@H]2C[C@@H]3C[C@@]4(O[C@H](CCC4(C)C)CC(=O)O[C@@H](CO)CC(=O)O3)O2)c1` gave a viability at 1 µM [1] of 60%, a logP [2] of 4.4 and a GI50 (MCF7) of 16.2 µM. It also gave a GI50 (OVCAR-4) of 15.8 µM, a GI50 (NCI-H226) of 11.7 µM and a GI50 (OVCAR-8) of 17 µM. For the same compound, the GI50 (MKN-45) was 9.55 µM, the Activity (Human gammaherpesvirus 4 [3]) was 5.2% and the GI50 (MKN-28) was 15.1 µM. The GI50 (HT-29) was 11.2 µM, the GI50 (HCT-15) was 18.2 µM and the GI50 (DU-145) was 13.8 µM. It also gave a Ki [4] of 0.33 µM, a GI50 (U-251) of 17 µM and a GI50 (SNB-75) of 14.5 µM. The GI50 (LOX IMVI) was 11 µM, the GI50 (SK-OV-3) was 16.2 µM and the GI50 (PC-3) was 12 µM. For the same compound, the GI50 (HCT-116) was 13.5 µM, the GI50 (DMS-273) was 11 µM and the Activity (Human gammaherpesvirus 4 [5]) was 2.6%. For the same compound, the GI50 (A549) was 4.9 µM, the GI50 (SF-268) was 14.1 µM and the GI50 [6] was 7.94 µM. The viability at 0.1 µM [7] was 60%, the GI50 (NCI-H460) was 2.57 µM and the GI50 (DMS-114) was 11 µM. The GI50 (SF-295) was 10.2 µM, the GI50 (KM12) was 13.8 µM and the GI50 (SNB-78) was 17.4 µM. For the same compound, the GI50 (MKN-74) was 15.8 µM, the GI50 [8] was 13.8 µM and the GI50 (St-4) was 2.51 µM. The GI50 (OVCAR-3) was 12.6 µM, the GI50 [9] was 11.5 µM and the GI50 [10] was 13.8 µM. It also gave a Ki [11] of 0.0097 µM, a GI50 [12] of 18.6 µM and a GI50 (NCI-H23) of 13.5 µM. The GI50 (MKN-7) was 19.1 µM, the GI50 [13] was 1.7 µM and the GI50 (MDA-MB-231) was 6.61 µM. It also gave a GI50 (ACHN) of 11.5 µM, a GI50 (OVCAR-5) of 13.5 µM and a GI50 (SF-539) of 10 µM. It also gave a GI50 (NCI-H522) of 11.5 µM.
